The results in this text go back to PMC9279630 (Acta Pharmaceutica Sinica. B, 2021).

As usually defined, the Tmax is the time from dosing to the highest level.

This series is classed as in vivo. To be noted: mouse. A digest of the protocol:
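Mice dosed i.p.; horizontal brain sections taken at time points over 24 h, treated by laser-assisted chemical transfer with CHCA as matrix, and imaged by MALDI MSI for the test compound and its metabolite. Relative intensities in brain regions and lateral ventricles cross-checked by LC‒MS/MS. Three biological and technical replicates; mean ± SD from three animals.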

For the compound `Cc1nc2n(c(=O)c1CCN1CCC(c3noc4cc(F)ccc34)CC1)CCCC2` [RISP, risperidone], the time to peak (Tmax) (male, ICR, brain, ip, 20 mg/kg) is about 15 min. Moreover, where the note is “after 2 h, i.p. RISP 20 mg/kg”, the “brain regional distribution after 2 h” value was “a small amount of parent drug was only observed in the lateral ventricles”. The brain regional distribution result (after i.p. administration of RISP 20 mg/kg, around peak) was “mainly observed in the frontal cortex, striatum, and hippocampus regions”.
